Data: paper PMC7236545 (Journal of the American Chemical Society, 2020)

System: HCT116 (wild-type APC) cells
Assay: Cell viability / toxicity in HCT116
Type: cell-based
Settings: Homo sapiens, HCT-116, read-out: IC50 (viability / growth inhibition)
How it was run: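 Dose-response toxicity assay of test compound on human HCT116 (APC wild-type) cells. Cells are kept in low-serum medium (0.2% FBS with growth factors), not fully defined medium. IC50 is the concentration that reduces cell viability by 50%.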

SMILES: CC[C@H](C)C(=O)O[C@H]1CCC=C2C=C[C@H](C)[C@H](CC[C@@H](O)C[C@@H](O)CC(=O)O)[C@H]21 [Compactin, compactin]
- IC50: ~18.6 µM
